Assay outcomes: PubChem BioAssay, several laboratories
This is a sample that favours compounds with a hit; in the whole collection about 3.5% have one here.
Pf gametocyte: kills late stage P. falciparum gametocytes; P. falciparum stage V gametocytes, ATP luminescence, 24 h; inhibition, % at 10.9 µM; 150,000 compounds, 0.065% hits;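 active means inhibition above the mean plus 3 SD of compounds within the control limits, set per campaign, cut at about 38% in these data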;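 further: 0% = DMSO wells and 100% = medium only without gametocytes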
NF-kB neuron act: compounds increasing NF-kB expression in human neuronal cells; AID 1239; 190,000 compounds, 1.6% hits; fold change at 12.5 µM; NF-kB reporter expression; stronger effect = higher value; in the data active means fold change above about 3.3
FLuc inh counter: Photinus pyralis luciferase inhibition counter-screen | P08659 | ATPLite firefly luciferase biochemical luminescence, 10 min | inhibition, % at 10 µM | 200,000 compounds, 1.5% hits | AID 1006;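 active means inhibition above about 50% when tested at 10 µM, limit read from the data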
Target sequence (P08659 whole entry, looked up): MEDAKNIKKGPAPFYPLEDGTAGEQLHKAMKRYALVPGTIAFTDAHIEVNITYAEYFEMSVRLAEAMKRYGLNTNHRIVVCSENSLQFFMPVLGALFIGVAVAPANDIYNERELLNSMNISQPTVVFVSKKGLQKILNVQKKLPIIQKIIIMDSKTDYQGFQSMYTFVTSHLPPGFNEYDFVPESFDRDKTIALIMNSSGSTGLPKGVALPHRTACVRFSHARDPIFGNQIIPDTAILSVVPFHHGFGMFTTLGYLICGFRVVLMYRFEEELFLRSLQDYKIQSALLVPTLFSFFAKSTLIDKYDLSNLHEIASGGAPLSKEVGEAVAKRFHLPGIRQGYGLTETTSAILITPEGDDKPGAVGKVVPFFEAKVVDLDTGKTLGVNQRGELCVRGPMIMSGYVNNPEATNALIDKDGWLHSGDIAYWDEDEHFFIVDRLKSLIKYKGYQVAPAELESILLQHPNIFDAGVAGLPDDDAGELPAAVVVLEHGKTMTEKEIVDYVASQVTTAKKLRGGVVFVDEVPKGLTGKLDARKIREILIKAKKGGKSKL
STAT1 act: activators of IFN-gamma induced STAT1 signaling. NIH 3T3 STAT1-luciferase reporter, luminescence; 100% = IFN-gamma alone, no compound. activation (% of control), % at 5.5 µM. 200,000 compounds, 2.6% hits;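 active means activation above the screen-wide mean activation plus 3 SD, cut at about 130% in these data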;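 further: raw ratio to IFN-gamma control signal so 100% means no change and 0% no light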
FLuc stim CS: affects firefly luciferase, flagging false hits in luciferase stimulation screens; P08659; ATPlite luciferase biochemical, luminescence, 10 min; 0 = ATP-free wells, 1 = DMSO control; activation factor at 10 µM; 200,000 tested, under 10 active; AID 1027;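 active means luciferase activation factor, scaled between plate controls, of at least 2 with compound at 10 µM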
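Assay system: Luciferase/luciferin reagent mix; Medium: PBS as buffer for the ATP substrate; Dosing: test compounds dosed from 2 mM stocks in 100% DMSO; Times: 10 min, room temperature; Signal: luminescence from luciferase reaction; Read-out: luciferase activation; Controls: No-ATP low control, compound-free enzyme-plus-ATP high control.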
APP 5'UTR act: APP 5'UTR luciferase reporter activation; SH-SY5Y APP 5'UTR luciferase reporter, luminescence; zero percent = DMSO vehicle wells; activation, % at 2 µM; 190,000 compounds, 1% hits; AID 1276;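 active means activation above a set limit, based on mean plus 3 SD of controls, cut at about 140% in these data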
* hit, by the source's call; nt = not tested or not shown.

SMILES	Pf gametocyte	NF-kB neuron act	FLuc inh counter	STAT1 act	FLuc stim CS	APP 5'UTR act
CCCCC1C2C(=O)N(c3ccc(C)cc3)C(=O)C2ON1c1ccccc1 (stereo unspecified)	1.4	nt	nt	nt	nt	nt
COC(=O)c1ccc(-c2cc(C(=O)O)c3cc4c(cc3n2)OCCO4)cc1	23.7	1.37	44.8	100.5	0.6	19.7
CCCc1[nH]n(-c2ccc([N+](=O)[O-])cc2)c(=O)c1C=NCCc1ccc(OC)c(OC)c1	9.7	0.94	-3.2	106.3	1	-4.5
Cc1nn(C)c(C)c1S(=O)(=O)NC1CCCC1	3.1	1.07	-8.1	107.0	1.1	9.9
CCCCCCN1C=CC(=C2C(=O)c3ccccc3C2=O)C=C1	-8.0	1.32	94.5*	24.1	0.1	48.4
O=C(COc1ccc(Cl)cc1Cl)Nc1cccnc1	-4.1	1.27	58.2*	99.4	0.4	78.5
CCOC(=O)CC(=O)CSc1nc2c(cc1C#N)CCC2	1.1	1.33	15.1	101.2	0.8	-8.1
O=C(N/N=C/c1ccc(Cl)cc1)c1n[nH]c2c1CCCC2	18.9	nt	nt	nt	nt	nt
COc1cc(OC)cc(-c2cc3nc(C)c(CCC(=O)NCc4ccccc4)c(C)n3n2)c1	38.6*	nt	nt	nt	nt	nt
COC(=O)c1sccc1N/N=C/c1cccc(Oc2ccccc2)c1	19.9	0.93	13.4	137.9*	0.9	176.1*
Cc1c(Nc2nc(-c3cccc([N+](=O)[O-])c3)cs2)c(=O)n(-c2ccccc2)n1C	-9.2	0.91	2.4	101.9	1	1.1
COC(=O)c1c(C(=O)OC)c2ccncn2c1Cl	-48.4	1.15	-0.6	96.8	1	12.7
Cc1ccc(/C(N)=N/OC(=O)CCc2ccccc2)cc1	1.4	2.05	5.0	121.3	0.9	44.6
O=C(N/N=C/c1ccc(F)cc1)c1ccccc1	-4.8	2.65	75.4*	128.9*	0.2	66.0
Cc1cccc2c(N)c3c(nc12)CCCC3 (tested in a mixture with another compound)	42.9*	1.76	-0.5	118.2	1	18.8
COc1ccc(C(=O)Cc2ccc(F)cc2)c(OC)c1	6.5	1.94	-1.3	138.5*	1	46.1
O=[N+]([O-])c1ccccc1CSc1nc2ccccc2o1	1.1	2.4	-3.4	140.1*	1	65.5
O=C(Nc1ccccc1C(=O)N/N=C/c1ccc(F)cc1)c1ccccc1Br	nt	0.94	74.0*	100.3	0.3	4.2
N/C(=N\OC(=O)CCC1CCCC1)c1ccccc1	-13.9	1.27	87.6*	121.8	0.1	24.4
O=C(CSc1nnc(NC(=O)c2ccccc2F)s1)Nc1ccccc1F	6.9	1.65	88.6*	90.8	0.1	43.7
O=C(NCCCn1ccnc1)c1cc(-c2cccs2)on1	-25.8	10.5*	-0.9	146.6*	1	18.9
Cn1cc(CNC(=O)/C=C/c2ccc(Cl)cc2)cn1	2.3	1.09	-1.1	104.1	1	-3.8
N/C(=N\OC(=O)CCc1ccccc1)c1ccccc1Cl	-51.6	1.19	10.3	140.8*	0.9	33.0
Fc1cccc(/C=N/NC(=S)Nc2ccccc2Cl)c1	nt	1.67	-12.5	131.1*	1.1	14.4
Cc1cc(C(=O)COC(=O)c2ccc(O)cc2)c(C)n1CC1CCCO1 (stereo unspecified)	2.1	2.13	52.6*	100.8	0.5	81.5
SMILES	Pf gametocyte	NF-kB neuron act	FLuc inh counter	STAT1 act	FLuc stim CS	APP 5'UTR act
O=C(Nc1ccc(C(=O)NC2CCCCC2)cc1)c1cncc(Br)c1	5.8	1.12	-6.8	91.6	1.1	5.0
O=C(COc1ccc2ccccc2c1)Nc1ccc2c3c(cccc13)CC2	10.5	1.06	-8.2	101.4	1.1	3.1
N#C/C(=C\c1ccc(N2CCCCC2)o1)C(N)=O	0.9	1.33	9.0	117.1	0.9	29.6
COc1cccc(NC(=O)/C=C/c2ccco2)c1	-7.8	3.72*	44.9	127.7	0.6	73.5
COc1cccc(-c2nc3ccccc3s2)c1O	4.2	6.44*	86.6*	122.7	0.1	212.0*
O=S(=O)(c1ccc(Br)cc1)c1nc(-c2ccco2)oc1NCC1CCCO1 (stereo unspecified)	-28.6	1.03	-2.0	94.8	1	0.8
CCOc1ccc(-n2c(SCC(=O)Nc3cc(OC)c([N+](=O)[O-])cc3C)nc3ccccc32)cc1	-5.8	0.84	-5.7	94.6	1.1	15.7
CCOc1ccc2c(c1)C(=O)c1cc(OCC(=O)O)ccc1-2	-15.6	nt	nt	nt	nt	nt
CC1(C)CC(=O)C(C(C2=C(O)CC(C)(C)CC2=O)c2ccc(O)c([N+](=O)[O-])c2)=C(O)C1	-0.5	0.94	-3.1	99.9	1	17.9
COc1ccc(N2C(=S)NC3N2C(=S)NC3(C)c2ccccc2)cc1 (stereo unspecified)	nt	6.68*	-1.7	124.9	1	54.7
O=C(Nc1cscc1S(=O)(=O)c1ccccc1)c1ccccc1Cl	-4.2	nt	nt	nt	nt	nt
COc1ccc(NC(=O)C=C(C)C)cc1Cl	nt	4.65*	19.4	125.3	0.8	152.7*
O=[N+]([O-])c1ccc(CSc2nc3ccccc3[nH]2)cc1	13.7	2.28	64.7*	141.0*	0.4	80.6
Cc1ccccc1/C=N/Nc1ncnc2nc[nH]c12	0.2	nt	nt	nt	nt	nt
COc1ccc(-c2nc3ccccc3[nH]2)cc1	11.7	4.98*	93.0*	86.4	0.1	184.7*
CCCCSc1nc(C)cc(SCC(=O)N/N=C/c2ccccc2)n1	nt	1.61	0.0	80.7	1	9.6
COc1cc(SC)ccc1C(=O)Nc1ncc(C)s1	3.9	0.9	93.4*	15.9	0.1	127.5
NS(=O)(=O)c1ccc(CCNC(=O)NC2(C(F)(F)F)Oc3ccccc3O2)cc1	nt	3.85*	-7.2	116.6	1.1	-24.7
CCc1sc(C(=O)N2CCc3ccccc32)cc1C	-9.8	8.29*	62.7*	134.1*	0.4	189.1*
CC(=O)c1sc(NC(=O)C2COc3ccccc3O2)nc1C (stereo unspecified)	nt	1.46	59.9*	82.5	0.4	132.2
COc1ccc(-n2nc3c(c2NC(=O)c2cc(Br)ccc2Cl)CS(=O)C3)cc1 (stereo unspecified)	nt	0.87	-10.0	100.1	1.1	-9.1
C[C@H](CO)N1C[C@H](C)[C@@H](CN(C)C(=O)Nc2ccc3c(c2)OCO3)Oc2c(NC(=O)Nc3ccc(C(F)(F)F)cc3)cccc2C1=O	10.2	nt	nt	nt	nt	nt
Cn1c(SCC(=O)N2CCOCC2)nnc1-c1ccc(Cl)cc1Cl	-1.6	1.04	-5.5	93.5	1.1	4.4
Cc1ccc2nc(-c3ccc(NC(=O)COCC(=O)O)cc3)sc2c1	22.1	nt	nt	nt	nt	nt
O=C(NC(=S)N1CCN(C/C=C/c2ccccc2)CC1)c1ccc(Cl)nc1	10.0	nt	nt	nt	nt	nt
SMILES	Pf gametocyte	NF-kB neuron act	FLuc inh counter	STAT1 act	FLuc stim CS	APP 5'UTR act
Cc1ccc2nc(SCC(=O)N/N=C/c3ccco3)cc(C)c2c1	-9.6	0.63	-3.3	90.8	1	21.4
CCN(CC)c1ccc(/C=C2\C(=O)c3ccc(C(=O)O)cc3C2=O)cc1	nt	1.14	91.9*	108.4	0.1	8.5
CC(C)c1cc(C(=O)Nc2cc(Cl)ccc2O)no1	nt	8.61*	10.6	97.3	0.9	138.6*
Cc1ccc(C(=O)O/N=C(\N)c2ccccn2)cc1C	12.2	nt	nt	nt	nt	nt
C=CCN1C(=O)C(Cc2ccc(OCC)cc2)S/C1=N\N=C\c1cccs1 (stereo unspecified)	9.5	0.87	-3.5	101.1	1	7.0
Clc1nc2ccccc2cc1/C=N/Nc1nc2ccccc2[nH]1	-4.9	1.41	88.4*	101.4	0.1	104.3
